Measured values published in ChEMBL document CHEMBL3232870, “Discovery of 3-(4-methanesulfonylphenoxy)-N-[1-(2-methoxy-ethoxymethyl)-1H-pyrazol-3-yl]-5-(3-methylpyridin-2-yl)-benzamide as a novel glucokinase activator (GKA) for the treatment of type 2 diabetes mellitus” (Bioorg Med Chem, 2014).
In brackets after ≈: the same amount, converted by molar mass.

Columns and labels:
Mus musculus [1] = assay: Toxicity in fasting C57BL/J6 mouse assessed as glucose level at 50 mg/kg, po measured after 60 mins; assay type: organism-based; set-up: dose 50 mg/kg, route oral; conditions: in vivo, 1 h
Procedure, shortened: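 Eight-week-old male C57BL/6 mice were fasted 6 h with free access to water, then dosed orally with compound or 0.5% methylcellulose vehicle, with no glucose challenge. Blood glucose was followed up to 360 min, n = 6 per group.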

Salmonella typhimurium [2] = assay: Cytotoxicity in Salmonella typhimurium TA98 at 1.5 to 5000 ug/plate in presence of S9 fraction; assay type: organism-based; conditions: salmonella enterica subsp. enterica serovar typhimurium
Procedure, shortened: (§1)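 Ames reverse mutation test by direct plate incorporation in S. typhimurium TA98 and TA100, with or without Aroclor 1254-induced rat liver S9 mix. Compound in DMSO at 1.5–5000 µg/plate, plated in top agar, incubated 37 °C for about 50 h, then revertant colonies counted. Plates were checked for precipitation and cytotoxicity. A positive was a reproducible, dose-related increase in revertants of more than 2-fold.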

Salmonella typhimurium [3] = assay: Cytotoxicity in Salmonella typhimurium TA100 at 1.5 to 5000 ug/plate in absence of S9 fraction; assay type: organism-based; conditions: salmonella enterica subsp. enterica serovar typhimurium; procedure, shortened: as §1
[4] = Elimination half life in ICR mouse at 3 mg/kg, iv and 10 mg/kg, po; assay type: ADME, organism-based; conditions: in vivo, read-out: beta t1/2 (converted)
Procedure, shortened: (§2)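 Male ICR mice and 7-week-old SD rats received a 3 mg/kg intravenous bolus or a 10 mg/kg oral gavage dose. Plasma was deproteinized with acetonitrile (2 volumes) and compound measured by HPLC. Parameters came from noncompartmental analysis.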

[5] = Cmax in ICR mouse at 3 mg/kg, iv and 10 mg/kg, po; assay type: ADME, organism-based; conditions: in vivo; procedure, shortened: as §2
[6] = Cmax in Sprague-Dawley rat at 3 mg/kg, iv and 10 mg/kg, po; assay type: ADME, organism-based; conditions: in vivo; procedure, shortened: as §2
[7] = Tmax in Sprague-Dawley rat at 3 mg/kg, iv and 10 mg/kg, po; assay type: ADME, organism-based; conditions: in vivo
Procedure, shortened: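 Male ICR mice and 7-week-old SD rats received a 3 mg/kg iv bolus or a 10 mg/kg oral gavage dose. Plasma was precipitated with 2 volumes of acetonitrile and analysed by HPLC. Parameters came from noncompartmental analysis.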

[8] = Cmax in male Sprague-Dawley rat at 250 mg/kg, po measured on day 14; assay type: ADME, organism-based; set-up: dose 250 mg/kg, route oral; conditions: in vivo
Procedure, shortened: (§3)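 Sprague–Dawley rats, 5 weeks old at arrival, both sexes. Given the compound by oral gavage once daily for 14 days at 0, 250, 500 or 1000 mg/kg/day, with 0.5% methylcellulose as vehicle. Toxicokinetic parameters were determined on Day 1 and Day 14.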

[9] = Cmax in male Sprague-Dawley rat at 500 mg/kg, po measured on day 14; assay type: ADME, organism-based; set-up: dose 500 mg/kg, route oral; conditions: in vivo; procedure, shortened: as §3
[10] = Cmax in female Sprague-Dawley rat at 250 mg/kg, po measured on day 14; assay type: ADME, organism-based; set-up: dose 250 mg/kg, route oral; conditions: in vivo; procedure, shortened: as §3
[11] = Cmax in female Sprague-Dawley rat at 500 mg/kg, po measured on day 14; assay type: ADME, organism-based; set-up: dose 500 mg/kg, route oral; conditions: in vivo; procedure, shortened: as §3
[12] = Tmax in male Sprague-Dawley rat at 250 mg/kg, po measured on day 14; assay type: ADME, organism-based; set-up: dose 250 mg/kg, route oral; conditions: in vivo
Procedure, shortened: (§4)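 Sprague–Dawley rats of both sexes, 5 weeks old at arrival, received daily oral gavage at 0, 250, 500 or 1000 mg/kg/day for 14 days. Vehicle was 0.5% methylcellulose at 10 mL/kg. Toxicokinetics were taken on Day 1 and Day 14. Necropsy was by Day 15. Testis was fixed in modified Davidson's fixative, paraffin-sectioned and H&E-stained, with histopathology on control and high-dose groups only.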

[13] = Tmax in female Sprague-Dawley rat at 250 mg/kg, po measured on day 1; assay type: ADME, organism-based; set-up: dose 250 mg/kg, route oral; conditions: in vivo; procedure, shortened: as §4
[14] = Tmax in female Sprague-Dawley rat at 500 mg/kg, po measured on day 1; assay type: ADME, organism-based; set-up: dose 500 mg/kg, route oral; conditions: in vivo; procedure, shortened: as §4
[15] = Tmax in female Sprague-Dawley rat at 500 mg/kg, po measured on day 14; assay type: ADME, organism-based; set-up: dose 500 mg/kg, route oral; conditions: in vivo; procedure, shortened: as §4
[16] = Tmax in female Sprague-Dawley rat at 1000 mg/kg, po measured on day 14; assay type: ADME, organism-based; set-up: dose 1000 mg/kg, route oral; conditions: in vivo; procedure, shortened: as §4
[17] = AUC (0 to t) in male Sprague-Dawley rat at 250 mg/kg, po measured on day 1; assay type: ADME, organism-based; set-up: dose 250 mg/kg, route oral; conditions: plasma; procedure, shortened: as §3
[18] = AUC (0 to t) in female Sprague-Dawley rat at 500 mg/kg, po measured on day 1; assay type: ADME, organism-based; set-up: dose 500 mg/kg, route oral; conditions: plasma; procedure, shortened: as §3
[19] = AUC (0 to t) in female Sprague-Dawley rat at 1000 mg/kg, po measured on day 1; assay type: ADME, organism-based; set-up: dose 1000 mg/kg, route oral; conditions: plasma; procedure, shortened: as §3
Rattus norvegicus [20] = assay: Toxicity in Sprague-Dawley rat assessed as seminiferous tubule vacuolation at 250 to 1000 mg/kg, po by hematoxylin and eosin staining-based microscopy; assay type: organism-based; set-up: dose 250-1000 mg/kg, route oral; conditions: in vivo; procedure, shortened: as §4
Rattus norvegicus [21] = assay: Toxicity in Sprague-Dawley rat assessed as multinucleated giant cells in testis at 250 to 1000 mg/kg, po by hematoxylin and eosin staining-based microscopy; assay type: organism-based; set-up: dose 250-1000 mg/kg, route oral; conditions: in vivo; procedure, shortened: as §4
Canis familiaris [22] = assay: Toxicity in Beagle dog assessed as testicular effect administered repeated dose level of 100 mg/kg/day, po administered on days 3, 6 and 8 by hematoxylin and eosin staining-based microscopy; assay type: organism-based, Canis lupus familiaris; set-up: route oral; conditions: in vivo
Procedure, shortened: (§5)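 Dogs received escalating oral doses of 100, 300 and 1000 mg/kg/day over 8 days (Days 3, 6 and 8 for each dose). Vehicle was 0.5% methylcellulose at 5 mL/kg. Two animals were necropsied at termination, and testes were fixed in modified Davidson's fixative, paraffin-embedded, H&E-stained and examined microscopically.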

Canis familiaris [23] = assay: Toxicity in Beagle dog assessed as testicular effect administered repeated dose level of 1000 mg/kg/day, po administered on days 3, 6 and 8 by hematoxylin and eosin staining-based microscopy; assay type: organism-based, Canis lupus familiaris; set-up: route oral; conditions: in vivo; procedure, shortened: as §5
Salmonella typhimurium [24] = assay: Genotoxicity in Salmonella typhimurium TA98 assessed as increase in number of revertants at 1.5 to 5000 ug/plate by Ames test in presence of S9 fraction; assay type: toxicity, organism-based; conditions: salmonella enterica subsp. enterica serovar typhimurium; procedure, shortened: as §1
[25] = Metabolic stability in mouse liver microsomes assessed as compound remaining after 1 hr relative to control; assay type: ADME; conditions: read-out: Stability
Procedure, shortened: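 Liver microsomes from mouse, dog or human were incubated with compound for 1 h, and the percentage of compound remaining was determined.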

Mus musculus [26] = assay: Antidiabetic activity in glucose-treated C57BL/J6 db/db mouse assessed as reduction of glucose AUC at 50 mg/kg, po preincubated for 30 mins followed by glucose challenge measured after 30 to 180 mins by oral glucose tolerance test relative to control; assay type: functional; set-up: scale not given: the % may be the effect or the level left; conditions: in the assay text read “C57BL/J6 mouse” for “C57BL/J6 db/db mouse”
Procedure, shortened: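 Oral glucose tolerance test. Mice: eight-week-old male C57BL/6 or ten-week-old male C57BLKS/J db/db, fasted overnight with water. Compound or 0.5% methylcellulose vehicle given orally, then an oral 2 g/kg glucose challenge 30 min later. Tail-tip blood glucose was read just before and at 30, 60, 90, 120 and 180 min. AUC was calculated from the time–glucose curve; n = 6.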

Cytochrome P450 3A4 = Cytochrome P450 3A4 (Homo sapiens, UniProt P08684); assay: Induction of CYP3A4 in human liver microsomes up to 25 to 50 uM; assay type: ADME
Chain of Cytochrome P450 3A4 (P08684 whole entry): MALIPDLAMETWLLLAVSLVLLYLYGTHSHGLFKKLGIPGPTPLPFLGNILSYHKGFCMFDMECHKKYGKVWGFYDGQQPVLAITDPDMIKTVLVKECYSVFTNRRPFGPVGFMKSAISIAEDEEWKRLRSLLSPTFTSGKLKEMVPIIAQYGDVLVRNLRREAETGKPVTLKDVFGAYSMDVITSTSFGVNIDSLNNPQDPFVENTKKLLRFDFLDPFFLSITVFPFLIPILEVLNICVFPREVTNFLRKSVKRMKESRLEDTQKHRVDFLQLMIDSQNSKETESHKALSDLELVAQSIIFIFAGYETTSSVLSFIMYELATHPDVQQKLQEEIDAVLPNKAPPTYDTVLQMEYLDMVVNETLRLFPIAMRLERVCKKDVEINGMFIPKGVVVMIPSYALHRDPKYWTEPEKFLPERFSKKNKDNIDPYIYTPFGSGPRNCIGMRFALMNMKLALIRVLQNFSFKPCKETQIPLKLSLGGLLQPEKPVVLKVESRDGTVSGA

[27] = Aqueous solubility of the compound in phosphate buffer at pH 7.4; assay type: physicochemical
Mus musculus [28] = assay: Toxicity in C57BL/J6 mouse assessed as hypoglycemia at 150 mg/kg, po; conditions: in vivo
Mus musculus [29] = assay: Toxicity in C57BL/J6 db/db mouse assessed as effect on serum lipids at 30 to 100 mg/kg, po; conditions: in vivo

- half-life [4]: 1.4 h
- Cmax [5]: 11700 ng/mL
- Cmax [6]: 3700 ng/mL
- Tmax [7]: 0.42 h
- Cmax [8]: 1820 ng/mL
- Cmax [9]: 2800 ng/mL
- Cmax [10]: 5200 ng/mL
- Cmax [11]: 3920 ng/mL
- Tmax [12]: 3 h
- Tmax [13]: 3.7 h
- Tmax [14]: 3.3 h
- Tmax [15]: 1.3 h
- Tmax [16]: 2.7 h
- AUC(0-t) [17]: 13100 ng·h/mL
- AUC(0-t) [18]: 19800 ng·h/mL
- AUC(0-t) [19]: 29200 ng·h/mL
- remaining at 1 h [25]: > 60%
- Activity (Cytochrome P450 3A4): Not Active
- solubility [27]: 122 µM (≈ 65.5 µg/mL)
Compound: COCCOCn1ccc(NC(=O)c2cc(Oc3ccc(S(C)(=O)=O)cc3)cc(-c3ncccc3C)c2)n1
- Activity (Mus musculus [1]): > 60 mg/dL
- Activity (Salmonella typhimurium [2]): Non-toxic
- Activity (Salmonella typhimurium [3]): Non-toxic
- Activity (Rattus norvegicus [20]): Non-toxic
- Activity (Rattus norvegicus [21]): Non-toxic
- Activity (Canis familiaris [22]): Non-toxic
- Activity (Canis familiaris [23]): Non-toxic
- Activity (Salmonella typhimurium [24]): Non-toxic
- Activity (Mus musculus [26]): 32.3%
- Activity (Mus musculus [28]): Non-toxic
- Activity (Mus musculus [29]): Non-toxic
